ChEMBL document CHEMBL1123230, “Synthesis and biological activities of dynorphin A analogues with opioid antagonist properties” (J Med Chem, 1986)

How the values were obtained:
[1] = biological target: Kappa-type opioid receptor (Cavia porcellus) (UniProt P41144); experiment: Hill coefficient value was measured against Opioid receptor kappa 1 in guinea pig cerebellum membrane homogenates; assay type: cell membranes
[2] = biological target: Delta-type opioid receptor (Rattus norvegicus, UniProt P33533); experiment: Compound was evaluated for the inhibition of [3H]DSLET([[3H]D-Ser2,Leu5,Thr6]enkephalin binding to Opioid receptor delta 1 in rat brain homogenates.; assay type: tissue-based
[3] = biological target: T1, Kappa-type opioid receptor (Homo sapiens, UniProt P41145); experiment: Receptor selectivity index is the ratio of the apparent KI at kappa opioid receptor over the apparent KI at the highest affinity site
Outline: (§1)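 RSI is the apparent KI at the given site divided by the apparent KI at the highest-affinity site. KI values come from [3H]DAGO (μ) and [3H]DSLET (δ) binding in rat brain membranes and [3H]bremazocine (κ) binding in guinea pig cerebellum membranes, all at 25 °C with peptidase inhibitors.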

Mu-type opioid receptor [4] = biological target: Mu-type opioid receptor (Cavia porcellus, UniProt P97266); experiment: Compound was evaluated for the agonistic activity against Opioid receptor mu 1 in guinea pig ileum.; assay type: functional, tissue-based
Outline: (§2)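 Isolated organs (guinea pig ileum myenteric plexus-longitudinal muscle, hamster vas deferens, rabbit vas deferens) were electrically stimulated, and inhibition of the evoked twitch contractions was recorded. The bath held a peptidase inhibitor mixture. Peptides were tested up to 10 μM.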

[5] = biological target: Delta-type opioid receptor (Rattus norvegicus) (UniProt P33533); experiment: Hill coefficient value was measured against delta sites in rat brain homogenates; assay type: tissue-based
[6] = biological target: Kappa-type opioid receptor (Cavia porcellus, UniProt P41144); experiment: Compound was evaluated for the inhibition of [3H]bremazocine binding to Opioid receptor kappa 1 in guinea pig cerebellum membrane homogenates.; assay type: cell membranes
Outline: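 Guinea pig cerebellum crude membranes were incubated with [3H]bremazocine (0.5 nM) at 25 °C for 60 min with peptidase inhibitors. Values are the mean ± SEM of at least three independent observations.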

Oryctolagus cuniculus = species: Oryctolagus cuniculus; experiment: The compound was evaluated for the antagonistic activity in rabbit vas deferens; assay type: functional
Outline: (§3)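 Isolated electrically stimulated organ (guinea pig ileum myenteric plexus-longitudinal muscle; rabbit vas deferens), run with a peptidase-inhibitor mixture, twitch contractions recorded. In the antagonism test, the peptide concentration was set to depress the twitch by 20-40%. Analogue tested up to 10 μM. Ke is the concentration reducing the effect of a double dynorphin A dose to that of a single dose. Mean ± SEM of at least four independent measurements.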

[7] = biological target: Mu-type opioid receptor (Rattus norvegicus) (UniProt P33535); experiment: Hill coefficient value was measured against mu sites in rat brain homogenates; assay type: tissue-based
Mu-type opioid receptor [8] = biological target: Mu-type opioid receptor (Rattus norvegicus, UniProt P33535); experiment: Compound was evaluated for the inhibition of [3H]DAGO([[3H]D-Ala,MePhe4,Glyol5]enkephalin) binding to mu sites in rat brain homogenates.; assay type: tissue-based
Cavia porcellus [9] = species: Cavia porcellus; experiment: The compound was evaluated for the antagonistic activity against DAGO (mu-receptor) in guinea pig ileum.; assay type: functional
[10] = system: Delta-type opioid receptor; experiment: Receptor selectivity index is the ratio of the apparent KI at delta opioid receptor over the apparent KI at the highest affinity site; outline: as §1
[11] = biological target: T1, Kappa-type opioid receptor; experiment: Compound was evaluated for the agonistic activity against Opioid receptor kappa 1 in rabbit vas deferens.; assay type: functional, Oryctolagus cuniculus; conditions: target entry is the homologue from another species; outline: as §2
Cavia porcellus [12] = species: Cavia porcellus; experiment: The compound was evaluated for the antagonistic activity against dynorphin A in guinea pig ileum; assay type: functional; outline: as §3
Cricetinae gen. sp. = experiment: The compound was evaluated for the antagonistic activity in hamster vas deferens; assay type: functional, Cricetulus griseus
Outline: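 Agonist concentration chosen to depress twitch height by 20-40%. Ke is the peptide concentration that reduces the effect of a double agonist dose to that of a single dose. Peptide tested up to 10 μM. At least four independent measurements.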

Chain of Delta-type opioid receptor (Rattus norvegicus) (P33533 whole entry): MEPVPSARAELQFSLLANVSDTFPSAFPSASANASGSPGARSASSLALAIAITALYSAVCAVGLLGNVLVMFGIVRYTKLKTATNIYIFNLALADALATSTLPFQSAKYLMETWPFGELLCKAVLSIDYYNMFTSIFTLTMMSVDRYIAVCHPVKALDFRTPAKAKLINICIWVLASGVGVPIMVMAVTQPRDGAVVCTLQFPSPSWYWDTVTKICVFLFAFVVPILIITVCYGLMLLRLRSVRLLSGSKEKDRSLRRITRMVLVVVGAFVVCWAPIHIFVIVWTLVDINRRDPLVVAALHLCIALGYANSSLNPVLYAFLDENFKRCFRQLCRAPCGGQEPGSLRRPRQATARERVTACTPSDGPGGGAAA
Chain of Delta-type opioid receptor (Rattus norvegicus, UniProt P33533) (P33533 whole entry): as above
T1 sequence (P41145 whole entry): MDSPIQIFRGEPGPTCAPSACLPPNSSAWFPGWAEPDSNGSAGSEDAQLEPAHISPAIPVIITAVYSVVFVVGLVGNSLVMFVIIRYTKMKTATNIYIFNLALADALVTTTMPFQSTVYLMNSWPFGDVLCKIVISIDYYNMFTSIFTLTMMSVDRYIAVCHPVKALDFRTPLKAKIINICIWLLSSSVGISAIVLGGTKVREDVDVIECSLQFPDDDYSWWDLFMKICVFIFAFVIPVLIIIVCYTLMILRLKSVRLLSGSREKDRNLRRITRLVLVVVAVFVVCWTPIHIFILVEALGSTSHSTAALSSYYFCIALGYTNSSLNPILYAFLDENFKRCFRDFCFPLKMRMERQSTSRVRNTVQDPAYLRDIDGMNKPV
Chain of Mu-type opioid receptor (Rattus norvegicus, UniProt P33535) (P33535 whole entry): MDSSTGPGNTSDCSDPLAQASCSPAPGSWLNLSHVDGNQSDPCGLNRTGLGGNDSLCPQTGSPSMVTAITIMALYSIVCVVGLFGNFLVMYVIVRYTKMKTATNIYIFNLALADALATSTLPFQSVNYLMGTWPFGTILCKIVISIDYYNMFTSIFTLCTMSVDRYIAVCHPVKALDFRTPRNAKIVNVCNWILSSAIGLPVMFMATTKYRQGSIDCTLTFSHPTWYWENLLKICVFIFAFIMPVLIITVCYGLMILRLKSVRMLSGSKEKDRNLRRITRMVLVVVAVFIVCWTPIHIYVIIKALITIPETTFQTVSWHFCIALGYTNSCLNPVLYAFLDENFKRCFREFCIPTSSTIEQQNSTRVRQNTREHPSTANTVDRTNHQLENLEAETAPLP
Chain of Mu-type opioid receptor (Rattus norvegicus) (P33535 whole entry): as above
Chain of Mu-type opioid receptor (Cavia porcellus, UniProt P97266) (P97266 whole entry): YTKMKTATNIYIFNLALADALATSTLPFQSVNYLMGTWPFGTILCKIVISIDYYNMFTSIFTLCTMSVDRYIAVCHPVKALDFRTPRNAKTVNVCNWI
Chain of Kappa-type opioid receptor (Cavia porcellus, UniProt P41144) (P41144 whole entry): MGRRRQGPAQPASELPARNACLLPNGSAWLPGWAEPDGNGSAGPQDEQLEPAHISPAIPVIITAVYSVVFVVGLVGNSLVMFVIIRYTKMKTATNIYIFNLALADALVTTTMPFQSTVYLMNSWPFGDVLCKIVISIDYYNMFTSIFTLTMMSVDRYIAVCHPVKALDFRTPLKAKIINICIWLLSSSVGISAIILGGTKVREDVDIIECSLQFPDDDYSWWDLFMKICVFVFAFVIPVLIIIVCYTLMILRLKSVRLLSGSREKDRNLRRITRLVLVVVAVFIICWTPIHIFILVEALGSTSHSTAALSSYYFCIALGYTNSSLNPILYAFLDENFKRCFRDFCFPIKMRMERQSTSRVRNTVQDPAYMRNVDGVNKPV
Chain of Kappa-type opioid receptor (Cavia porcellus) (P41144 whole entry): as above

Row | Structure (SMILES) | Hill coefficient [1] | Ki [2] [nM] | Ratio [3] | IC50 (Mu-type opioid receptor [4]) [nM] | Hill coefficient [5] | Ki [6] [nM] | Ke (Oryctolagus cuniculus) [nM] | Hill coefficient [7] | Ki (Mu-type opioid receptor [8]) [nM] | Ke (Cavia porcellus [9]) [nM] | Ratio [10] | IC50 [11] [nM] | Ke (Cavia porcellus [12]) [nM] | Ke (Cricetinae gen. sp.) [nM]
1 | CC[C@H](C)[C@H](NC(=O)[C@H](CCCN=C(N)N)NC(=O)[C@H](CCCN=C(N)N)NC(=O)[C@H](CC(C)C)NC(=O)[C@H](Cc1ccccc1)NC(=O)CNC(=O)CNC(=O)[C@@H](N)Cc1ccc(O)cc1)C(=O)N[C@@H](CCCN=C(N)N)C(=O)N1CCC[C@H]1C(=O)N[C@@H](CCCCN)C(=O)N[C@@H](CC(C)C)C(=O)N[C@@H](CCCCN)C(=O)N[C@@H](Cc1c[nH]c2ccccc12)C(=O)N[C@@H](CC(=O)O)C(=O)N[C@@H](CC(N)=O)C(=O)N[C@@H](CCC(=O)O)C(=O)O | 0.79 |  |  |  |  |  |  |  |  |  |  |  |  | 
2 | NCCCC[C@H](NC(=O)[C@H]1CCCN1C(=O)[C@H](CCCN=C(N)N)NC(=O)[C@@H](Cc1c[nH]c2ccccc12)NC(=O)[C@H](CCCN=C(N)N)NC(=O)[C@H](CCCN=C(N)N)NC(=O)[C@@H](Cc1c[nH]c2ccccc12)NC(=O)[C@H](Cc1ccccc1)NC(=O)CNC(=O)CNC(=O)[C@@H](N)Cc1ccc(O)cc1)C(=O)O | 0.96 | 303 | 1 | 69 | 0.9 | 20.6 | 199 | 1.23 | 20.3 | 13.9 | 15 | > 10000 |  | 
3 | CC(C)C[C@H](NC(=O)[C@H](Cc1ccccc1)NC(=O)CNC(=O)CNC(=O)[C@@H](N)Cc1ccc(O)cc1)C(=O)N[C@@H](CCCN=C(N)N)C(=O)N[C@@H](CCCN=C(N)N)C(=O)N[C@H](Cc1c[nH]c2ccccc12)C(=O)N[C@@H](CCCN=C(N)N)C(=O)N1CCC[C@@H]1C(=O)N[C@@H](CCCCN)C(=O)O | 1 | 5.43 | 1 | 2.84 | 0.98 | 0.049 |  | 0.86 | 0.58 |  | 110 | 12.8 |  | 
4 | CC(C)C[C@H](NC(=O)[C@H](Cc1ccccc1)NC(=O)CNC(=O)[C@@H](Cc1c[nH]c2ccccc12)NC(=O)[C@@H](N)Cc1ccc(O)cc1)C(=O)N[C@@H](CCCN=C(N)N)C(=O)N[C@@H](CCCN=C(N)N)C(=O)N[C@H](Cc1c[nH]c2ccccc12)C(=O)N[C@@H](CCCN=C(N)N)C(=O)N1CCC[C@@H]1C(=O)N[C@@H](CCCCN)C(=O)O | 0.83 | 561 | 1.5 | 8890 | 0.72 | 153 | 433 | 1.15 | 103 |  | 5.5 | > 10000 | 206 | 
5 | CC(C)C[C@H](NC(=O)[C@@H](Cc1c[nH]c2ccccc12)NC(=O)CNC(=O)CNC(=O)[C@@H](N)Cc1ccc(O)cc1)C(=O)N[C@@H](CCCN=C(N)N)C(=O)N[C@@H](CCCN=C(N)N)C(=O)N[C@H](Cc1c[nH]c2ccccc12)C(=O)N[C@@H](CCCN=C(N)N)C(=O)N1CCC[C@@H]1C(=O)N[C@@H](CCCCN)C(=O)O | 0.85 | 631 | 1 | > 10000 | 0.92 | 73 | 1432 | 1.06 | 142 | 249 | 8.6 | > 10000 | 606 | 
6 | CC(C)C[C@H](NC(=O)[C@@H](Cc1c[nH]c2ccccc12)NC(=O)CNC(=O)[C@@H](Cc1c[nH]c2ccccc12)NC(=O)[C@@H](N)Cc1ccc(O)cc1)C(=O)N[C@@H](CCCN=C(N)N)C(=O)N[C@@H](CCCN=C(N)N)C(=O)N[C@H](Cc1c[nH]c2ccccc12)C(=O)N[C@@H](CCCN=C(N)N)C(=O)N1CCC[C@@H]1C(=O)N[C@@H](CCCCN)C(=O)O | 0.85 | 134 | 1 | > 10000 | 0.86 | 23.8 | 293 | 0.89 | 51.5 | 83 | 5.6 | > 10000 | 61 | 
7 | CC[C@H](C)[C@H](NC(=O)[C@H](CCCNC(=N)N)NC(=O)[C@H](CCCNC(=N)N)NC(=O)[C@H](CC(C)C)NC(=O)[C@H](Cc1ccccc1)NC(=O)CNC(=O)CNC(=O)[C@@H](N)Cc1ccc(O)cc1)C(=O)N[C@@H](CCCNC(=N)N)C(=O)N1CCC[C@H]1C(=O)N[C@@H](CCCCN)C(=O)O [DYNORPHIN A (1-11)] |  |  |  |  |  |  |  |  |  |  |  | 13.1 |  | 
8 | CC[C@H](C)[C@H](NC(=O)[C@H](CCCN=C(N)N)NC(=O)[C@H](CCCN=C(N)N)NC(=O)[C@H](CC(C)C)NC(=O)[C@H](Cc1ccccc1)NC(=O)CNC(=O)CNC(=O)[C@@H](N)Cc1ccc(O)cc1)C(=O)N[C@@H](CCCN=C(N)N)C(=O)N1CCC[C@@H]1C(=O)N[C@@H](CCCCN)C(=O)O |  |  |  |  |  |  |  |  |  |  |  | 12.1 |  | 
9 | CC[C@H](C)[C@H](NC(=O)[C@H](CCCNC(=N)N)NC(=O)[C@H](CCCNC(=N)N)NC(=O)[C@H](CC(C)C)NC(=O)[C@H](Cc1ccccc1)NC(=O)CNC(=O)CNC(=O)[C@@H](N)Cc1ccc(O)cc1)C(=O)N[C@@H](CCCNC(=N)N)C(=O)N1CCC[C@H]1C(=O)N[C@@H](CCCCN)C(=O)N[C@@H](CC(C)C)C(=O)N[C@@H](CCCCN)C(=O)N[C@@H](Cc1c[nH]c2ccccc12)C(=O)N[C@@H](CC(=O)O)C(=O)N[C@@H](CC(N)=O)C(=O)N[C@@H](CCC(N)=O)C(=O)O |  |  |  |  |  | 0.23 |  |  |  |  |  |  |  | 
10 | CC(C)C[C@H](NC(=O)[C@H](Cc1ccccc1)NC(=O)[C@@H](Cc1c[nH]c2ccccc12)NC(=O)CNC(=O)[C@@H](N)Cc1ccc(O)cc1)C(=O)N[C@@H](CCCN=C(N)N)C(=O)N[C@@H](CCCN=C(N)N)C(=O)N[C@H](Cc1c[nH]c2ccccc12)C(=O)N[C@@H](CCCN=C(N)N)C(=O)N1CCC[C@@H]1C(=O)N[C@@H](CCCCN)C(=O)O | 1.03 | 1040 | 1 | 222 | 1.07 | 19.6 | 1127 | 1.31 | 327 | 40.5 | 53 | > 10000 | 10.3 | 1127
